Hits are enriched below; roughly 1.9% of the tested compounds scored in any of these assays.
DENV2 CPE: DENV2-induced cell death inhibition. AID 651640. 350,000 compounds, 1.7% hits. DENV2-infected cells, cytopathic effect rescue, plate reader. CPE inhibition, % at 9.99 µM; in the data active = CPE inhibition above about 20%, passing the limit was not always enough; inconclusive = no clear call, values can overlap the other calls; tested in BHK-21 cells;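 note: 0% = median of neutral control wells and 100% = median of positive control wells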
Cneo AK release: Cryptococcus neoformans lysis via adenylate kinase release. 360,000 compounds, 0.2% hits. C. neoformans lysis, adenylate kinase release luminescence, 4 h; normalised: neutral wells 0, clomiphene wells 100. lysis activity, % at 15 µM;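 active = mean lysis activity across replicates of at least 80%, whatever share of replicates individually reach that level; inactive = mean lysis activity below 80%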
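Material – log-phase Cryptococcus neoformans yeast cells · Input – 5 × 10^6 yeast cells/mL · Medium – fresh YPD growth medium · Doses – single compound concentration per well · Timing – static 4 h at 37 °C with compound, 1 h detection · Detection – adenylate kinase release luminescence · Read-out – signal increase indicating cell lysis · Control set – Clomiphene as positive lysis control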
CFTR F508del cor: CFTR F508del correction in bronchial cells | 350,000 compounds, 0.36% hits | activity (quench increase), % at 7.58 µM | AID 720511 | CFBE cells, YFP halide quenching; stimulated with forskolin plus potentiator P3; % fluorescence drop versus neutral controls;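 active = mean added fluorescence quench of at least 8% versus neutral control, with both replicates also reaching 8%; inconclusive = only one of the mean or replicate conditions met; inactive = mean below 8% and not both replicates reaching 8%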;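 note: cells transiently co-express mutant CFTR-F508del with the halide-sensitive YFP; corrector assay measuring rescue of mutant channel to the surface after 24 h compound exposure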
FN deposit inh: fibronectin deposition inhibition; 350,000 compounds, 0.086% hits; inhibition, % at 12.6 µM; AH1F fibroblasts, Alexa488-fibronectin deposition fluorescence, overnight;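 active = mean inhibition across replicates of 30% or more, regardless of how many single replicates reach that level; inconclusive = mean under 30% yet at least half of replicates reach 30%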;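 note: positive control wells lacked labelled fibronectin entirely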
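Schedule: 1 h cell adhesion before compound, then overnight fibronectin incubation; test system: AH1F fibroblast monolayer depositing Alexa488-labelled fibronectin into matrix; quantity: 10000 AH1F cells per well; probe or stimulus: fluorescent fibronectin at 24 nM final; signal: fluorescence, ex 485 nm, em 525 nm; evaluation: percent inhibition as loss of matrix-bound fibronectin fluorescence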
Xi reactivation: reactivates the inactive X chromosome in mouse fibroblasts; XiGFP mouse fibroblasts, % GFP-positive cells imaging, 3 d; cells co-treated with 5-aza-dC sensitizer; scaled so ellipticine positive control = 100%; activation, % at 7.58 µM; 360,000 compounds, 0.055% hits; AID 743238;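 active = mean normalized replicate activation at least 10% and every replicate at or above 10%; inconclusive = only one of the two criteria met; inactive = mean below 10% and not all replicates reach 10%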;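 note: 0% = median of on-plate neutral control wells and 100% = ellipticine 6 µM median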
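System: 68-5-11 XiGFP fibroblast line | Buffer or medium: DMEM containing 5-aza-dC | Compound: Single point | Times: Compounds 3 days, fix/stain 15 min at room temperature | Benchmarks: Positive control ellipticine, 6 µM final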
PGC1a acetyl inh: modulators of PGC1a acetylation; U2OS PGC1a acetylation, AlphaScreen anti-acetyl-lysine; with virally co-expressed GCN5 acetyltransferase; AID 651687; inhibition, % at 15.6 µM; 350,000 compounds, 0.17% hits;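 active = every replicate shows inhibition of at least 40%; inconclusive = mean inhibition at least 40% but some replicate below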;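 note: 0% = neutral control wells and 100% = positive control wells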
* = called active by the depositor; ! = a repeat was not active.

What do the screens show for `C[C@H]1CN([C@@H](C)CO)C(=O)CCCn2nncc2CO[C@@H]1CN(C)Cc1cccc(C(F)(F)F)c1`?
DENV2 CPE: inconclusive; Cneo AK release: 0; CFTR F508del cor: 3; FN deposit inh: 3; Xi reactivation: 0; PGC1a acetyl inh: 5

What do the screens show for `Cc1ccc(S(=O)(=O)N(C)C[C@@H]2Oc3ccc(NS(=O)(=O)c4ccc(F)cc4)cc3CC(=O)N([C@H](C)CO)C[C@@H]2C)cc1`?
DENV2 CPE: -11; Cneo AK release: -1; CFTR F508del cor: 1; Xi reactivation: -1; PGC1a acetyl inh: -4

Results for Cc1noc(C)c1NC(=O)N(C)C[C@@H]1Oc2ccc(NS(=O)(=O)c3c(C)noc3C)cc2CC(=O)N([C@@H](C)CO)C[C@H]1C ?
DENV2 CPE: inconclusive; Cneo AK release: 0; CFTR F508del cor: -3; FN deposit inh: -1; Xi reactivation: 0; PGC1a acetyl inh: 3

How did Cc1ccccc1-c1nc2c(s1)CCc1onc(-c3ccc(Cl)cc3)c1-2 do in these assays?
DENV2 CPE: 105*; Cneo AK release: 4; CFTR F508del cor: 0; FN deposit inh: 6; Xi reactivation: 0

How did C[C@@H]1CN([C@@H](C)CO)C(=O)CCCn2cc(nn2)CO[C@H]1CN(C)C(=O)Nc1cccc(F)c1 do in these assays?
DENV2 CPE: 87*!; Cneo AK release: -3; CFTR F508del cor: 0; FN deposit inh: 6; Xi reactivation: -1; PGC1a acetyl inh: 4

Results for O=C(Nc1ccccc1F)N[C@H]1CC[C@@H](CCNS(=O)(=O)c2ccc(Cl)cc2)O[C@@H]1CO ?
DENV2 CPE: 2; Cneo AK release: 1; CFTR F508del cor: -2; Xi reactivation: -1; PGC1a acetyl inh: 3

What do the screens show for `O=C(NC1CCC1)[C@H]1[C@H](CO)[C@H]2Cn3c(ccc(C4=CCCCC4)c3=O)[C@H]2N1C(=O)C1CCOCC1`?
DENV2 CPE: 65*; Cneo AK release: -2; Xi reactivation: 0

What do the screens show for `CC(C)CC#Cc1ccc2c(c1)O[C@@H](CN(C)C(=O)C1CCC1)[C@@H](C)CN([C@H](C)CO)S2(=O)=O`?
DENV2 CPE: -2; Cneo AK release: 100*; CFTR F508del cor: -1; Xi reactivation: 0; PGC1a acetyl inh: -10

What do the screens show for `C[C@H](CO)N1C[C@H](C)[C@H](CN(C)C(=O)Nc2ccc(F)cc2)OCc2ccccc2-c2c(n(C)c3ccccc23)C1=O`?
DENV2 CPE: 73*!; Cneo AK release: 1; CFTR F508del cor: -2; FN deposit inh: -6; Xi reactivation: 1; PGC1a acetyl inh: -14

Results for C[C@H]1CN([C@@H](C)CO)C(=O)c2c(c3ccccc3n2C)-c2ccccc2CO[C@@H]1CN(C)C(=O)Nc1cccc(Cl)c1Cl ?
DENV2 CPE: 3; CFTR F508del cor: -9; FN deposit inh: 1; Xi reactivation: 0

Results for COc1ccc(-c2cnc3c(c2)C(=O)N([C@@H](C)CO)C[C@@H](C)[C@@H](CN(C)C(=O)Cc2ccncc2)O3)cc1 ?
DENV2 CPE: 7; Cneo AK release: 2; CFTR F508del cor: 1; Xi reactivation: -1; PGC1a acetyl inh: 0

What do the screens show for `O=C([C@H]1[C@H](CO)[C@H]2Cn3c(cccc3=O)[C@H]2N1CCC(F)(F)F)N1CCCCC1`?
DENV2 CPE: -15; Cneo AK release: 93*; Xi reactivation: 1

Results for COC(=O)C[C@@H]1C[C@H]2c3cc(NC(=O)CC4CC4)ccc3O[C@H]2[C@@H](CO)O1 ?
DENV2 CPE: 24*!; Cneo AK release: 4; CFTR F508del cor: 3; FN deposit inh: -7; Xi reactivation: 0; PGC1a acetyl inh: -5

Results for C[C@@H]1CN([C@@H](C)CO)C(=O)c2cc(C#Cc3ccccc3)cnc2O[C@@H]1CN(C)C(=O)CN(C)C ?
DENV2 CPE: inconclusive; Cneo AK release: 1; CFTR F508del cor: -1; FN deposit inh: 4; Xi reactivation: 0; PGC1a acetyl inh: 1

What do the screens show for `COc1ccc(S(=O)(=O)Nc2ccc3c(c2)C(=O)N([C@@H](C)CO)C[C@H](C)[C@@H](CN(C)C(=O)Cc2ccccc2)OCCCC[C@H](C)O3)cc1`?
DENV2 CPE: 68*; Cneo AK release: -1; CFTR F508del cor: 1; Xi reactivation: 0; PGC1a acetyl inh: -2

Compound activity (PubChem)
